Experimental data reported in ChEMBL document CHEMBL1123118, “Substrate probes for the mechanism of aromatic hydroxylation catalyzed by cytochrome P-450: selectively deuterated analogues of warfarin” (J Med Chem, 1985).

Legend:
Rattus norvegicus [1] = species: Rattus norvegicus; assay: Compound incubated with microsomal preparations from beta-naphthoflavone-treated male rats with the substrate rac 7-D and the amount of deuterium retained was reported after reincubation followed by normal workup; type: ADME
Rattus norvegicus [2] = species: Rattus norvegicus; assay: Amount of deuterium retained was reported after normal workup in beta-naphthoflavone-treated male rats with the substrate rac 7-D; type: ADME, organism-based
In short: (§1)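 Liver microsomes from male Sprague-Dawley rats (140–160 g), untreated or pretreated with phenobarbital or β-naphthoflavone; protein set to 10 mg/mL. The 1-mL mix held substrate, an NADP+/glucose 6-phosphate/MgCl2 cofactor solution, glucose-6-phosphate dehydrogenase and microsomes in 0.05 M phosphate pH 7.4. It ran 10 min at 37 °C, in duplicate. Hydroxywarfarins were measured by capillary GC-MS, and % deuterium retention was calculated as product over substrate incorporation.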

Rattus norvegicus [3] = species: Rattus norvegicus; assay: Compound incubated with microsomal preparations from phenobarbital treated male rats with the substrate rac 8-D and the amount of deuterium retained was reported after normal workup; type: ADME; in short: as §1
Rattus norvegicus [4] = species: Rattus norvegicus; assay: Amount of deuterium retained was reported after normal workup in rats; type: ADME, organism-based; in short: as §1
Rattus norvegicus [5] = species: Rattus norvegicus; assay: Amount of deuterium retained was reported after reincubation followed by normal workup in phenobarbital treated male rats; type: ADME, organism-based
Rattus norvegicus [6] = species: Rattus norvegicus; assay: Amount of deuterium retained was reported after reincubation followed by normal workup in phenobarbital treated male rats with rac 8-D; type: ADME, organism-based

Deuterium retention (Rattus norvegicus [1]) [%] | Deuterium retention (Rattus norvegicus [2]) [%] | Deuterium retention (Rattus norvegicus [3]) [%] | Deuterium retention (Rattus norvegicus [4]) [%] | Deuterium retention (Rattus norvegicus [5]) [%] | Deuterium retention (Rattus norvegicus [6]) [%] | SMILES
50 | 52 | 84 | 76 | 76 | 83 | CC(=O)CC(c1ccccc1)c1c(O)oc2cc(O)ccc2c1=O (centres undefined)
84 | 84 | 90 | 66 | 65 | 89 | CC(=O)CC(c1ccccc1)c1c(O)oc2ccc(O)cc2c1=O (centres undefined)
83 | 86 | 92 | 84 | 85 | 91 | CC(=O)CC(c1ccc(O)cc1)c1c(O)oc2ccccc2c1=O (centres undefined)
76 | 76 | 58 | 82 | 83 | 58 | CC(=O)CC(c1ccccc1)c1c(O)oc2c(O)cccc2c1=O (centres undefined)
